A selection: hits, their analogues and other compounds. The true share with any hit is near 5.6%.
aDG glyco act: alpha-DG glycosylation activation; 360,000 tested, 0.22% active; activation, % at 10 µM; Pro5-aDG cells, alpha-DG glycosylation AlphaScreen (IIH6); 0% Pro5, 100% B10-LARGE cell signal;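 active means activation of at least 8% versus controls, or a plate z-score of at least 8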;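 further: Pro5 are CHO cells carrying HIG-tagged alpha-DG that lacks glycosylation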
MPTP inh: blocks calcium-induced mitochondrial swelling | inhibition, % at 10 µM | 360,000 tested, 1.4% active | isolated mouse mitochondria, Ca2+ swelling absorbance, 30 min;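 active means inhibition of 50% or more, scaled per plate between neutral and stimulator controls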;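 further: 0% = DMSO wells given calcium and 100% = 1 mM EGTA wells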
GRIN3A LBD mod: modulators (binders) of human NR3A ligand-binding domain; NR3A LBD differential scanning fluorimetry, Tm shift; 0% = protein alone, 100% = glycine-bound protein; Tm shift relative to glycine control, % at 25 µM; 340,000 tested, 2.5% active; AID 1259313;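 active means melting temperature shift of at least 10% of the positive control shift, at one fixed dose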
CHOP UPR activ: apoptotic UPR (CHOP) activation | 330,000 tested, 0.34% active | CHO-CHOP luciferase reporter, luminescence; percent of tunicamycin response over DMSO baseline | activation, % at 10 µM;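 active means at 10 µM dose, activation of 40% or more, normalized to positive control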;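 further: 100% = tunicamycin at 10 µg/mL and 0% = DMSO alone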
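assay system = CHO CHOP reporter cells | amount = 500 CHO-CHOP cells per well | buffer or medium = F12 with 10% FBS | incubation = 16-18 h cell attachment, then 6 h compound exposure, 37 °C | detection = luminescence read with Steady-Glo | read-out = percent activation relative to tunicamycin control | controls = tunicamycin high control, DMSO low control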
CHOP inh: inhibitors of CHOP induction in ER stress response. CHO-K1 CHOP-promoter luciferase, tunicamycin-induced, 15-18 h. inhibition, % at 10 µM. 220,000 tested, 3.8% active. AID 2732;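 active means compounds that reduced the stress-induced luciferase reporter signal by more than about 70% of percent inhibition, limit read from the data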;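 further: 0% = tunicamycin plus vehicle and 100% = wells without tunicamycin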
UPR XBP1 act: adaptive UPR (XBP1) activation; CHO-XBP1 luciferase reporter, IRE1-XBP1 UPR activation, luminescence; percent of tunicamycin response, DMSO as zero; activation, % at 20 µM; 330,000 tested, 0.33% active; AID 463104;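 active means versus positive control, 20 µM dose yields 30% or more activation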;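 further: 100% = tunicamycin at 10 µg/mL and 0% = DMSO only wells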
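Material – CHO cell line with stable XBP1 luciferase reporter · Buffer or medium – F12 plus 10% FBS · Compound – single point, 20 µM final compound, 1% DMSO · Schedule – 16-18 h cell attachment at 37 °C, then 6 h compound exposure · Signal – Steady-Glo luminescence read · Benchmarks – high control tunicamycin 10 µg/mL final, low control DMSO vehicle only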
CHOP inh conf: confirmation of CHOP induction inhibitors | 2,100 tested, 45% active | CHO-CHOP promoter luciferase reporter, tunicamycin-induced, luminescence | shares compounds with CHOP inh | inhibition, % at 10 µM;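 active means mean of three repeat readings of reporter signal inhibition above a set limit, cut at about 70% in these data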;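 further: 0% = tunicamycin plus vehicle and 100% = wells lacking tunicamycin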
* hit, by the source's call; . = no result shown.

SMILES	aDG glyco act	MPTP inh	GRIN3A LBD mod	CHOP UPR activ	CHOP inh	UPR XBP1 act	CHOP inh conf
CCN(CC)CCN(C)C1CCC(c2ccccc2)CC1 (stereo not given)	0	0	0	.	-9	.	.
COCc1cc(=O)[nH]c(Nc2nc3ccccc3o2)n1	-1	0	-5	20	26	3	.
CCNC(=S)N/N=C/c1cc(Br)cc(Br)c1OC	0	0	-3	-1	102*	-1	80*
Cc1csc(NC(=O)c2cncc(Br)c2)n1	0	0	2	0	-18	-5	.
O=C(COc1ccccc1[N+](=O)[O-])Nc1ccccc1N1CCCCC1	0	0	-21	2	.	-3	.
O=C1c2ccccc2C(=O)N1OS(=O)(=O)c1ccccc1	.	.	.	.	108*	.	-58
C=CCC(Nc1ccccc1)C12C=CC(O1)C(C(=O)OC)=C2C(=O)OC (stereo not given)	0	-2	2	35	112*	-12	42
Cc1ccc2nc(NC(=O)CN(C)S(=O)(=O)c3ccc(Br)s3)sc2c1	0	3	9	1	102*	-1	24
O=C(NCC(c1ccco1)N1CCCC1)c1ccc(Cl)c(S(=O)(=O)N2CCc3ccccc32)c1 (stereo not given)	1	13	-2	4	.	-4	.
Cc1ccc(C(=O)Nc2sc3c(c2C(=O)NCc2ccco2)CCCC3)cc1	0	2	2	2	104*	25	-105
Cc1ccc2nc(-c3cc(-c4ccccc4)no3)cn2c1	0	1	5	-5	105*	-9	74*
Fc1cccc(/C=N/NC(=S)Nc2ccccc2Cl)c1	0	3	0	2	104*	-1	-33
COc1ccc(CNC(=O)C2CCN(S(=O)(=O)c3cccc(C(F)(F)F)c3)CC2)cc1	0	0	1	1	.	-1	.
Cc1nnc(NC(=O)c2ccc(-c3ccc([N+](=O)[O-])cc3)o2)s1	0	-2	-22	13	.	-1	.
C(=N\Nc1nc2ccccc2s1)/c1ccc2c(c1)OCO2	0	0	9	8	-21	0	.
Cc1cc2ncn(-c3ncnc4sc5c(c34)CCC(C)C5)c2cc1C (stereo not given)	0	-1	0	-1	97*	0	14
Cc1cc(C(=O)CSc2nc(N)cc(=O)[nH]2)ccc1F	0	-1	-1	0	.	2	.
Oc1ccccc1-c1cc(-c2ccccc2Cl)[nH]n1	0	7	9	2	99*	-1	10
COC(=O)c1csc(C2OC(CO)C(O)C2O)n1 (stereo not given)	0	-2	.	.	.	.	.
CCC1C(c2ccccc2)N(C)C(c2ccccc2)CC1(O)c1ccccc1 (stereo not given)	0	4	-38	0	99*	9	43
N#CCCN1CCN(Cc2cc(-c3ccccc3)ccc2O)CC1	0	0	-1	-1	12	1	.
CC/C(=N/Nc1cccc(C)c1)c1cnnc(SC)n1	0	8	9	1	97*	3	-71
CC(C)=CC(=O)Nc1ccc(Cl)cc1	0	3	-37	7	-2	2	.
CCOC(=O)C[C@H]1c2ccc(C(F)(F)F)cc2S(=O)(=O)N1c1cccc(OC)c1	0	0	-10	2	.	2	.
COc1ccc(NC(=O)Nc2nnc(-c3ccccc3SCc3ccccc3)s2)cc1	0	10	22*	0	98*	5	27
SMILES	aDG glyco act	MPTP inh	GRIN3A LBD mod	CHOP UPR activ	CHOP inh	UPR XBP1 act	CHOP inh conf
CCOC1=C2[C@@H](CN(S(=O)(=O)c3ccc(C)cc3)[C@H]2c2ccc(Cl)cc2)[C@H]2C(=O)N(c3ccccc3)C(=O)[C@H]2C1	1	2	.	.	.	.	.
CCc1ccc(CN/C=C/C(=O)c2ccc(Br)cc2)cc1	0	1	-11	0	104*	-2	-26
COC(=O)c1c(NC(=O)c2ccc(C(=O)c3ccccc3)cc2)sc2c1CC(C)(C)NC2(C)C	0	2	.	.	.	.	.
C#CC(=O)N(c1cc(OC)ccc1OC)C(C(=O)NC1CCCC1)c1cccs1 (stereo not given)	0	-2	1	-9	108*	-9	111*
COc1ccc(C(C(=O)NC2CCCCC2)N(Cc2cccnc2)C(=O)c2snc(C(N)=O)c2N)cc1 (stereo not given)	0	2	-4	1	.	-4	.
Cc1ccc(CNC(=O)CSc2ccc(-c3cccs3)nn2)cc1	0	0	-2	3	5	-2	.
Cc1nn(C)c(C(=O)NC(=S)Nc2ccccc2O)c1Cl	0	1	-9	5	.	-4	.
O=C(CSc1nc2ccccc2c(=O)n1-c1ccccc1Cl)NC1CCS(=O)(=O)C1 (stereo not given)	0	0	-2	-3	.	0	.
CC1CCCC(NCC(O)COC(c2ccc(F)cc2)c2ccc(F)cc2)C1C (stereo not given)	0	17	1	1	103*	16	111*
Cc1ccc(-c2n[nH]c(=S)n2/N=C/c2c(C)nn(-c3ccccc3)c2C)cc1	0	3	-24	1	109*	5	37
CCCSc1cc(NCCOC(=O)CCC)c([N+](=O)[O-])c2nonc12	0	1	-15	6	68	-4	.
COc1ccccc1-c1cc(C(F)(F)F)nc(S(=O)(=O)CCCC(=O)Nc2cc(C)on2)n1	0	-3	5	20	108*	-7	125*
Cc1cc(Cl)cc2sc(=S)[nH]c12	0	11	-20	.	.	.	.
Cc1cc(N2CCOCC2)nc2ccc(NC(=S)N3CCN(c4ccccc4)CC3)cc12	1	0	-12	9	101*	0	-13
CCOC(=O)Cn1nc(C)c(NC(=O)c2cccc([N+](=O)[O-])c2)c1C	0	2	-1	.	-13	.	.
O=C(NC1CCN(S(=O)(=O)c2ccccc2F)CC1)c1cccnc1	0	0	0	0	.	-2	.
O=C1CC(c2ccccc2)CC(O)=C1C=Nc1cccc(Cl)c1 (stereo not given)	0	1	-2	34	102*	10	76*
O=C(O)CCC(=O)N1CCN(S(=O)(=O)c2ccc3ccccc3c2)CC1	0	-1	-1	1	.	4	.
O=C(NC1CC1)c1cc(=S)[nH]c2ccccc12	0	-2	2	-1	.	-1	.

Compound activity: PubChem, several laboratories
